The subject of one series is Rattus norvegicus. The series is described as follows: Anxiolytic activity in rat plus-maze assay at 1 mg/kg, po. The format is functional, organism-based. On the set-up: dose 1 mg/kg. Summed up: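 Rats given vehicle (0.5% methyl cellulose) or compound orally; chlordiazepoxide 5 mg/kg ip as positive control. Placed on elevated plus maze 30 min after dosing; time on open arms recorded as anxiety index. Significance versus vehicle at p < 0.05; mean ± SEM, n = 16-18/group.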

Series [1] deals with T1, GABA-A receptor; anion channel (Rattus norvegicus) (UniProt O09028+P15431+P18506+P18508+P19969+P20236+P23574+P23576+P28471+P28473+P30191+P62813+P63079+P63138+Q91ZM7+Q9ES14). The series can be described thus: Receptor occupancy in vivo by displacement of [3H]Ro-151788 binding from GABA-A receptor in rat at 0.3 mg/kg, po. In kind it is functional, organism-based. On the set-up: dose 0.3 mg/kg. Summed up: (§1)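 Rat in vivo occupancy measured by [3H]Ro 15-1788 binding after oral dosing. Rats taken as a subgroup after the plus-maze trial, i.e. 30 min post-dose or later. ED50 derived from dose-dependent occupancy. Mean ± SEM, n = 5-10/group.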
For orientation: In a radioligand displacement assay an active substance lowers the binding of a labelled ligand.

Series [2] can be described thus: Plasma clearance in Rhesus monkey. The format is ADME, organism-based, Macaca mulatta. The method in brief: (§2)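 Pharmacokinetics from six animals per species: three dosed iv and three dosed po.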
Series [3] in a line: Half life in Rhesus monkey. In kind it is ADME, organism-based, Macaca mulatta. The note with it: in vivo. Summed up: as §2
Series [4] has as its target GABA-A receptor; alpha-5/beta-3/gamma-2 (Homo sapiens) (UniProt P18507+P28472+P31644). The series can be described thus: Efficacy against recombinant human GABA-Aalpha5 plus beta-3-gamma-2 expressed in L(tk-) cells by whole cell patch clamp method. In kind it is functional, cell-based. Summed up:
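Whole-cell patch clamp on αxβ3γ2 receptors stably expressed in L(tk-) cells, measuring the effect on current evoked by an EC20-equivalent of GABA. Reported relative to full agonist chlordiazepoxide (=1.0), or as direct percent modulation of the EC20 control, with inverse agonism given as percent. Mean of at least four independent experiments.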

Series [5] deals with T1, GABA-A receptor; anion channel (Rattus norvegicus). The series can be described thus: Receptor occupancy in vivo by displacement of [3H]Ro-151788 binding from GABA-A receptor in rat at 1 mg/kg, po. The format is functional, organism-based. On the set-up: dose 1 mg/kg. The method in brief: as §1

Activity calls are given as the source filed them. The calls are words filed in the database; no cut-off is given here.

For `Fc1cnc(-c2cc(-c3ccc(F)c(-c4ncccc4F)c3)cnn2)c(F)c1`, in the series with Rattus norvegicus, the result was Active.
Broadly, the clearance is a measure of how efficiently the substance is removed, as volume per time. By half-life is commonly meant how long it takes for the measured level to halve. `Fc1cnc(-c2cc(-c3cnnc(-c4c(F)cncc4F)c3)ccc2F)c(F)c1` returned an Activity in series [1] of 56%. For the same compound, the clearance in series [2] amounted to 6 mL/min/kg. This compound had a half-life in series [3] of 8.4 h. The Efficacy in series [4] is -5%.
In series [5], `Fc1cnc(-c2cc(-c3ccc(F)c(-c4ncc(F)cc4F)c3)cnn2)c(F)c1` gave an Activity of 71%.

These data come from ChEMBL document CHEMBL1146073, “A pyridazine series of alpha2/alpha3 subtype selective GABA A agonists for the treatment of anxiety” (J Med Chem, 2006).
